# Laboratory results published in ChEMBL document CHEMBL2086326, “Biological activity evaluation and structure-activity relationships analysis of ferulic acid and caffeic acid derivatives for anticancer” (Bioorg Med Chem Lett, 2012).
# What was measured:
# Type in all cases: functional, cell-based
# NCI-H1299 = assay: Cytotoxicity against human NCI-H1299 cells after 72 hrs by alamar blue assay; conditions: NCI-H1299, 72 h
# Method in brief: (§1)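 Cells seeded at 800–1000 per well (20–25 cells/µL) and left overnight to attach. Compounds were diluted serially from 10 mM DMSO stocks and tested at 8 final concentrations, 50 to 0.39 µM, in triplicate for 72 h. Vehicle control was 0.5% DMSO. Alamar blue was added to 10% final and fluorescence read after 4 h (ex 530, em 560 nm). Viability was expressed as percent of vehicle, and IC50 taken as 50% kill versus control.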
# HeLa = assay: Cytotoxicity against human HeLa cells after 72 hrs by alamar blue assay; method in brief: as §1
# HOP-62 = assay: Cytotoxicity against human HOP62 cells after 72 hrs by alamar blue assay; conditions: HOP-62, 72 h; method in brief: as §1
# M14 = assay: Cytotoxicity against human M14 cells after 72 hrs by alamar blue assay; conditions: M14, 72 h; method in brief: as §1
# NCI-H1792 = assay: Cytotoxicity against human NCI-H1792 cells after 72 hrs by alamar blue assay; conditions: NCI-H1792, 72 h; method in brief: as §1
# [1] = Cytotoxicity against human M4E cells after 72 hrs by alamar blue assay; method in brief: as §1
# Calu-1 = assay: Cytotoxicity against human Calu1 cells after 72 hrs by alamar blue assay; conditions: Calu-1, 72 h; method in brief: as §1
# NCI-H460 = assay: Cytotoxicity against human H460 cells after 72 hrs by alamar blue assay; conditions: NCI-H460, 72 h; method in brief: as §1
# [2] = Cytotoxicity against human SKBR cells after 72 hrs by alamar blue assay; method in brief: as §1
# [3] = Cytotoxicity against human 292G cells after 72 hrs by alamar blue assay; method in brief: as §1
# NCI-H157 = assay: Cytotoxicity against human NCI-H157 cells after 72 hrs by alamar blue assay; conditions: NCI-H157, 72 h; method in brief: as §1
# A549 = assay: Cytotoxicity against human A549 cells after 72 hrs by alamar blue assay; conditions: A549, 72 h; method in brief: as §1
# LOX IMVI = assay: Cytotoxicity against human LOXIMVI cells after 72 hrs by alamar blue assay; method in brief: as §1
# [4] = Cytotoxicity against human H266 cells after 72 hrs by alamar blue assay; conditions: H266, 72 h; method in brief: as §1
Compound,IC50 (NCI-H1299),IC50 (HeLa),IC50 (HOP-62),IC50 (M14),IC50 (NCI-H1792),IC50 [1],IC50 (Calu-1),IC50 (NCI-H460),IC50 [2],IC50 [3],IC50 (NCI-H157),IC50 (A549),IC50 (LOX IMVI),IC50 [4]
COc1cc(/C=C/C(=O)OC/C=C/CO[N+](=O)[O-])ccc1O,2.34 µM,1 µM,5.13 µM,3.89 µM,4.86 µM,9.38 µM,2.48 µM,4.98 µM,6.53 µM,21.9 µM,4.29 µM,5.95 µM,2.36 µM,9.79 µM
CCCCCOC(=O)/C=C/c1ccc(O)c(O)c1,4.69 µM,2.02 µM,5.11 µM,7.48 µM,6.35 µM,6.8 µM,8.57 µM,1.91 µM,2.96 µM,7.73 µM,2.28 µM,5.75 µM,3.38 µM,7.24 µM
COc1cc(/C=C/C(=O)OCCCCO[N+](=O)[O-])ccc1OCCCCO[N+](=O)[O-],> 50 µM,0.74 µM,> 50 µM,> 50 µM,> 50 µM,> 50 µM,> 50 µM,> 50 µM,> 50 µM,> 50 µM,> 50 µM,> 50 µM,> 50 µM,> 50 µM
COc1cc(/C=C/C(=O)OCc2c(-c3ccccc3)no[n+]2[O-])ccc1O,12.9 µM,7.82 µM,8.66 µM,14 µM,11.1 µM,3.37 µM,22.9 µM,7.03 µM,4.98 µM,16.5 µM,4.53 µM,2.06 µM,13.8 µM,13.4 µM
CCCOC(=O)/C=C/c1ccc(O)c(O)c1,5.85 µM,1.51 µM,7.81 µM,13.5 µM,22.1 µM,12.4 µM,17.7 µM,7.01 µM,3.87 µM,7.58 µM,7.16 µM,4.39 µM,7.5 µM,34.4 µM
COc1cc(/C=C/C(=O)OCCCCCO[N+](=O)[O-])ccc1O,20.8 µM,13.4 µM,12.5 µM,24.5 µM,13 µM,21.8 µM,26.3 µM,12.3 µM,8.06 µM,24.9 µM,13.4 µM,6.39 µM,> 50 µM,21.2 µM
COc1cc(/C=C/C(=O)OCCOc2no[n+]([O-])c2S(=O)(=O)c2ccccc2)ccc1O,> 50 µM,> 50 µM,> 50 µM,> 50 µM,> 50 µM,> 50 µM,> 50 µM,> 50 µM,> 50 µM,> 50 µM,> 50 µM,> 50 µM,> 50 µM,> 50 µM
O=C(/C=C/c1ccc(O)c(O)c1)OCc1c(-c2ccccc2)no[n+]1[O-],> 50 µM,1.23 µM,6.12 µM,12.5 µM,3.78 µM,12.9 µM,7.68 µM,2.54 µM,0.7 µM,9.17 µM,> 50 µM,2.71 µM,13.3 µM,14.2 µM
COc1cc(/C=C/C(=O)Oc2cccc(OCc3c(-c4ccccc4)no[n+]3[O-])c2)ccc1O,> 50 µM,> 50 µM,> 50 µM,> 50 µM,> 50 µM,44.6 µM,> 50 µM,11.6 µM,14.2 µM,> 50 µM,24.7 µM,0.72 µM,49.4 µM,> 50 µM
COc1cc(/C=C/C(=O)OC(C)CCOc2no[n+]([O-])c2S(=O)(=O)c2ccccc2)ccc1O (stereo not given),0.41 µM,0.4 µM,0.42 µM,0.41 µM,0.4 µM,1.18 µM,0.45 µM,0.42 µM,0.4 µM,1.77 µM,0.41 µM,0.42 µM,0.41 µM,0.43 µM
